APJ antagonist: APJ receptor antagonism. P35414. CHO-K1 APJ beta-arrestin complementation, luminescence. inhibition, % at 20 µM. 0.32% of 330,000 active;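 active = inhibition above about 40% at 20 µM, limit read from the data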;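 note: cells challenged with 10 nM apelin-13 agonist together with compound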
CCR6 antagonist: antagonists of human CCR6 receptor; P51684; CHO-K1 CCR6 PathHunter beta-arrestin, luminescence, CCL20-stimulated; inhibition, % at 20 µM; 0.49% of 340,000 active; AID 493098;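 active = compounds whose inhibition of the agonist-driven luminescence signal at 20 µM reaches about 50%, limit read from the data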;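 note: cells stimulated with CCL20 at 14 nM final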
APJ ag: APJ receptor agonism | P35414 | 0.11% of 330,000 active | AID 2520 | CHO-K1 APJ PathHunter beta-arrestin, luminescence; 0% DMSO wells, 100% apelin | activation, % at 20 µM;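 active = activation more than six SD over the plate average, tested at 20 µM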
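Assay system – PathHunter CHO-K1 APJ (AGTRL-1) beta-arrestin reporter cells · Compound – one dose, 20 µM compound, 1% DMSO · Timing – compound 90 min 25 °C, reagent 1 h · Measured by – luminescence from split beta-galactosidase complementation, Galacton Star/Emerald II substrate · Measure – beta-arrestin recruitment to APJ as agonist activity, luminescent signal · Benchmarks – DMSO vs Apelin-13 10 nM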
EBI2 block: blocks human EBI2 receptor beta-arrestin signaling. P32249. EBI2 beta-arrestin recruitment, luminescence, 7a,25-OHC stimulated. inhibition, % at 5 µM. 0.81% of 360,000 active. AID 651636; in the data active = inhibition above about 38%;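 note: enzyme fragment complementation signal reports receptor beta-arrestin coupling in cells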
Target sequence (P32249 whole entry, looked up, the tested form may be a part): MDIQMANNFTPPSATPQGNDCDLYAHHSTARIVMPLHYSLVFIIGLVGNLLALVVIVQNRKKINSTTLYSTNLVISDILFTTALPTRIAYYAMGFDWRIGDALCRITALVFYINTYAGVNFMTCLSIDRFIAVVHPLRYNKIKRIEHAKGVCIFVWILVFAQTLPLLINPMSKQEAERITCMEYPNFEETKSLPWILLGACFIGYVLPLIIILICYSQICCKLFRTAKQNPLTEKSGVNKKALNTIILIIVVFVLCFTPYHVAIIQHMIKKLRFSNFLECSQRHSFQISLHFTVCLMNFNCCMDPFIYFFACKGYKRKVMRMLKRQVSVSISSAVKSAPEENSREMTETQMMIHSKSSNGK
CXCR6 block: inhibitors of human CXCR6 receptor; 0.36% of 360,000 active; O00574; CHO-K1 PathHunter CXCR6 beta-arrestin, luminescence; inhibition, % at 20 µM; in the data active = inhibition above about 34%, passing the limit was not always enough;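 note: antagonist mode with CXCL16 agonist at 10 nM final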
Of the large screens only hits and unclear results are named; the others gave an inactive call. Shown are actives, neighbours in structure and some others; about 1.5% of the full set was active somewhere.

COc1ccc(C2CN=NC2C(=O)c2ccccc2)cc1 (centres undefined)	none (no result: APJ antagonist, APJ ag)
O=C1/C(=C\c2ccccc2)CN(C(=O)CCN2CCCCC2)C/C1=C/c1ccccc1	CCR6 antagonist 81.9, EBI2 block 52.3, CXCR6 block 66.4 (no result: APJ antagonist, APJ ag)
C[N+](C)(CC#Cc1ccccc1)CC(=O)c1ccc(Cl)cc1	APJ antagonist 42
CCOC(=O)C1CCCN(S(=O)(=O)Cc2ccc(Cl)cc2)C1 (centres undefined)	none
O=C1C(Cl)=C(N2CCN(c3ccccc3[N+](=O)[O-])CC2)C(=O)c2ccccc21	CXCR6 block 42 (no result: APJ antagonist, CCR6 antagonist, APJ ag)
COc1ccc(/C=N/OCC(=O)NC(c2ccccc2)c2ccccc2)c(OC)c1	none
Cc1cc(NCCCn2ccnc2)n2ncc(-c3ccc(Cl)cc3)c2n1	EBI2 block 45
O=[N+]([O-])c1cnc(Sc2ccncn2)c([N+](=O)[O-])c1	CXCR6 block 100 (no result: APJ antagonist, CCR6 antagonist, APJ ag)
Cc1nc2c(-c3ccc(Cl)cc3)c(C)[nH]n2c(=O)c1Cc1ccccc1	CXCR6 block 43
NS(=O)(=O)c1ccc(NC(=O)CN2CCN(S(=O)(=O)c3cccs3)CC2)cc1	none
CC(C)(C)Cc1c(-c2ccccc2)nc2ccc(Cl)cn12	none (no result: APJ antagonist, CCR6 antagonist, APJ ag)
C=C(C)C(=O)Oc1ccc(N=Nc2ccc(C)cc2)ccc1=O	CCR6 antagonist 92, CXCR6 block 65 (no result: APJ antagonist, APJ ag)
COc1ccc(C(=O)Nc2ccc(C(=O)N3CCC(C)CC3)cc2)cc1OC	none
Cc1ccc(C(=O)COC(=O)CCC(=O)Nc2cc(Cl)ccc2Cl)cc1[N+](=O)[O-]	CCR6 antagonist 62
Cc1cccc(CNC(=O)C(C)n2nc(C)c3c(C)n(-c4ccccc4)nc3c2=O)c1 (centres undefined)	none
COc1cc(/C=N/Nc2ccc([N+](=O)[O-])cc2S(=O)(=O)N2CCOCC2)cc(OC)c1OC	none
O=C(NCc1ccccc1)C(c1ccc(C(F)(F)F)cc1)N1CCN(CCN2CCOCC2)CC1 (centres undefined)	none (no result: APJ antagonist, CCR6 antagonist, APJ ag, CXCR6 block)
COc1ccc(C(=O)/C=C/C(=O)N(CC(=O)NC2CCCCC2)Cc2cccs2)c(O)c1	CCR6 antagonist 92, CXCR6 block 72
N#CC(C#N)=c1ccc2c(c1)NC1(CCCCC1)N=2	CCR6 antagonist 54
Cc1ccnc(NC(=S)N2CCN(c3cccc(C(F)(F)F)c3)CC2)c1	CCR6 antagonist 51
O=C(CSc1c(F)c(F)cc(F)c1F)Nc1ccc(C2SCCS2)cc1	none
CCCOc1ccc(C(=O)NNC(=S)NC(=O)c2ccco2)cc1	CCR6 antagonist 70.0
O=C1N[C@@H](Cc2ccccc2)COC(=O)[C@@H](Cc2ccc(F)cc2)C/C=C\C[C@@H]1CC(=O)N(CCO)Cc1ccccc1	none
CCOC(=O)CC1CCCCN1C(=O)CCCn1nnnc1CN1CCC(C)CC1 (centres undefined)	none
COc1cc(NS(=O)(=O)c2ccc(NC(C)=O)cc2)nc(OC)n1	none
COc1ccc(C(=O)NN/C(C)=C/C(=O)c2ccccc2)cc1	none
CC(C)(C)S(=O)N1Cc2cc(C(=O)NCc3ccc4c(c3)OCO4)nc(-c3cccc(-c4ccncc4)c3)c2[C@H]1CCO (some centres undefined)	none (no result: APJ antagonist, CCR6 antagonist, APJ ag)
CCOC(=O)C1(Cc2ccc(Cl)cc2)CCN(C(=O)CCc2cnccn2)CC1	CCR6 antagonist 62
Cc1cc(C)c2cccc(NC(=S)NC(=O)c3ccccc3)c2n1	CCR6 antagonist 68.6
CCOC(=O)Nc1nnc(/C=C/c2ccc(OC)cc2)s1	none
Fc1ccccc1-c1nc2c(s1)CCc1onc(-c3ccc(Br)cc3)c1-2	none
COc1ccc(C(=O)O)cc1S(=O)(=O)NCc1ccncc1	none
COCCCn1c2nc3ccccc3nc2c2c(=O)n(Cc3ccc(Cl)cc3)cnc21	none
Cc1ccc(C(=O)NC(=S)Nc2cccc3nsnc23)cc1	none
CCCCN1C(=O)C(=O)N(CC(=O)c2ccc3c(c2)OCO3)C1=O	none
O=C1/C(=C/c2cccc(O)c2)SC(=S)N1CC1CCCO1 (centres undefined)	none
CC(NC(=O)COC(=O)c1nc(Cl)ccc1Cl)c1ccccc1 (centres undefined)	none
COc1ccc(-c2csc(N3C(=N)SCC3=O)n2)cc1	CCR6 antagonist 55.8
CN(C(=O)COC(=O)c1cnc(Cl)c(Cl)c1)C1CCCCC1	none
CCCCn1c(NC(=O)c2ccc(F)cc2)c(C#N)c2nc3ccccc3nc21	APJ antagonist 56 (no result: CCR6 antagonist, EBI2 block, CXCR6 block)
CC1=CC(=O)C(Sc2ccc(C)cc2)=CC1=O	CXCR6 block 92 (no result: APJ antagonist, CCR6 antagonist, APJ ag)
COC(=O)c1cc(=O)n(Cc2ccc(F)cc2)c(=NCc2ccc(F)cc2)s1	none
CCN1CCN(CC(=O)N2N=C(c3ccc(OC)cc3)CC2c2ccc(OC)cc2)C(=O)C1=O (centres undefined)	none

Screening results as filed in PubChem BioAssay.
